This note sets out measurements from ChEMBL document CHEMBL3576849, “De Novo Conception of Small Molecule Modulators Based on Endogenous Peptide Ligands: Pyrrolodiazepin-2-one γ-Turn Mimics That Differentially Modulate Urotensin II Receptor-Mediated Vasoconstriction ex Vivo” (J Med Chem, 2015).

Activity calls are given as the source filed them. The calls are words filed in the database; no cut-off is given here.

Assay [1] deals with T1, Urotensin-2 receptor (Homo sapiens) (UniProt Q9UKP6).
T1 sequence (whole entry): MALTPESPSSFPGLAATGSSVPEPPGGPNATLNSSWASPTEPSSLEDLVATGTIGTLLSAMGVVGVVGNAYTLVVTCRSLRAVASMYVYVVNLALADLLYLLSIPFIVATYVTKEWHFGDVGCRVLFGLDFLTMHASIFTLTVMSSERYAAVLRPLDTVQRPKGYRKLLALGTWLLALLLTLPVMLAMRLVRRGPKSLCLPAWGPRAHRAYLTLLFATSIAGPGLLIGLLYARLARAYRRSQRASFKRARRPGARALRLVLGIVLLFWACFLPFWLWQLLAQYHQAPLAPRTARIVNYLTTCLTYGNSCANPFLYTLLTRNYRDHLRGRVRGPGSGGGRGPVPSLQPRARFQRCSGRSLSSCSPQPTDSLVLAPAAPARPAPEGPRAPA
As to the kind of experiment: Displacement of [125I]-human urotensin-2 from human urotensin-2 receptor expressed in CHO cells at 100 uM after 90 mins by gamma counting analysis relative to control. In kind it is cell-based. The gist of the method: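 Incubated 90 min at room temperature with 100 µM compound plus 0.2 nM 125I-hUII (chloramine-T labelled). Cells washed and lysed, bound radioactivity gamma-counted. Reported as % of specific binding without competitor; nonspecific binding defined with 10 µM hUII. At least triplicate.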
Background: Loss of bound radioactivity is the signal in a displacement assay; it reports binding, not function.

The target in assay [2] is T2, Urotensin-2 receptor (Rattus norvegicus) (UniProt P49684).
T2 sequence (whole entry): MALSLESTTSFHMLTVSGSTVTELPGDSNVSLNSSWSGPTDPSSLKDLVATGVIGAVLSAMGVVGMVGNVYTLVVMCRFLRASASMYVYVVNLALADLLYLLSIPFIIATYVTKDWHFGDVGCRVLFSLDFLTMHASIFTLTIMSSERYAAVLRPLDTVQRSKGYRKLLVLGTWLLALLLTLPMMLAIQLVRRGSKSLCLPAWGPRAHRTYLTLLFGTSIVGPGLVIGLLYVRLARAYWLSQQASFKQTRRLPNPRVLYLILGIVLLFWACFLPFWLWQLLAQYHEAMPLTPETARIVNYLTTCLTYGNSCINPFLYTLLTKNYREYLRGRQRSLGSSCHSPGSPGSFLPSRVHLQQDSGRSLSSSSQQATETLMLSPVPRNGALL
Nature of the assay: Modulation of urotensin-2 receptor in Sprague-Dawley rat thoracic aortic ring assessed as urotensin-2 related peptide Emax for induction of aortic ring contraction at 10 uM preincubated for 15 mins followed by urotensin-2 related peptide addition (reference value: 132 +/- 4%).

For assay [3], the target named is T2, Urotensin-2 receptor (Rattus norvegicus). Nature of the assay: Agonist activity at urotensin-2 receptor in Sprague-Dawley rat thoracic aortic ring assessed as induction of aortic ring contraction at 10 to 100 uM. Summed up:
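Thoracic aortic rings from adult male Sprague-Dawley rats (250–300 g, killed by CO2 asphyxiation); analog added alone to the organ chamber at 10 or 100 µM to test for contraction. 40 mM KCl contractions served as control at start and end. Run at least in triplicate.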

Assay [4] has the same target. Nature of the assay: Modulation of urotensin-2 receptor in Sprague-Dawley rat thoracic aortic ring assessed as human urotensin-2 Emax for induction of aortic ring contraction at 10 uM preincubated for 15 mins followed by human urotensin-2 addition (reference value: 116 +/- 3%). The gist of the method: (§1)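 Thoracic aortic rings from adult male Sprague-Dawley rats (250–300 g, killed by CO2). Rings were exposed to test compound for 15 min, then cumulative hUII concentration-response curves were run (10-10–3.10-6 M). Contraction is expressed as % of the 40 mM KCl response, with KCl given at the start and end. EC50/pEC50/Emax come from a variable-slope sigmoidal fit. At least triplicate.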

For assay [5], the target named is T1, Urotensin-2 receptor (Homo sapiens). As to the kind of experiment: Induction of [125I]-human urotensin-2 binding to human urotensin-2 receptor expressed in CHO cells at 100 uM after 90 mins by gamma counting analysis relative to control. In kind it is cell-based. Summed up: (§2)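 Whole CHO cells stably expressing human UT, plated at 150,000 cells/well, incubated with test compound (100 µM) and 0.2 nM 125I-hUII for 90 min at room temperature. Cells were washed and lysed, and bound radioactivity was gamma-counted. Results are % of specific binding without competitor. Non-specific binding was defined with 10 µM hUII. At least triplicate; mean ± S.E.M.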

The target is the same in assay [6]. As to the kind of experiment: Effect on [125I]-human urotensin-2 binding to human urotensin-2 receptor expressed in CHO cells at 100 uM after 90 mins by gamma counting analysis relative to control. In kind it is cell-based. Summed up: as §2
For assay [7], the target named is T2, Urotensin-2 receptor (Rattus norvegicus). As to the kind of experiment: Modulation of urotensin-2 receptor in Sprague-Dawley rat thoracic aortic ring assessed as human urotensin-2 Emax for induction of aortic ring contraction at 15 uM preincubated for 15 mins followed by human urotensin-2 addition (reference value: 116 +/- 3%). The gist of the method:
as §1

Assay [8] has the same target. Nature of the assay: Modulation of urotensin-2 receptor in Sprague-Dawley rat thoracic aortic ring assessed as urotensin-2 related peptide Emax for induction of aortic ring contraction at 15 uM preincubated for 15 mins followed by urotensin-2 related peptide addition (reference value: 132 +/- 4%).
Assay [9] has the same target. As to the kind of experiment: Modulation of urotensin-2 receptor in Sprague-Dawley rat thoracic aortic ring assessed as human urotensin-2 Emax for induction of aortic ring contraction at 14 uM preincubated for 15 mins followed by human urotensin-2 addition (reference value: 116 +/- 3%).
Assay [10] has the same target. Nature of the assay: Modulation of urotensin-2 receptor in Sprague-Dawley rat thoracic aortic ring assessed as human urotensin-2 Emax for induction of aortic ring contraction at 1 uM preincubated for 15 mins followed by human urotensin-2 addition (reference value: 116 +/- 3%).
For assay [11] the target is unchanged. Nature of the assay: Modulation of urotensin-2 receptor in Sprague-Dawley rat thoracic aortic ring assessed as human urotensin-2 Emax for induction of aortic ring contraction at 4 uM preincubated for 15 mins followed by human urotensin-2 addition (reference value: 116 +/- 3%).
The target is the same in assay [12]. Nature of the assay: Modulation of urotensin-2 receptor in Sprague-Dawley rat thoracic aortic ring assessed as urotensin-2 related peptide Emax for induction of aortic ring contraction at 14 uM preincubated for 15 mins followed by urotensin-2 related peptide addition (reference value: 132 +/- 4%).
For assay [13] the target is unchanged. Nature of the assay: Noncompetitive antagonist activity at urotensin-2 receptor in Sprague-Dawley rat thoracic aortic ring assessed as reduction in human urotensin-2-induced response at 4 uM by double reciprocal plot analysis.
The species entered for another assay is Rattus norvegicus. Nature of the assay: Modulation of […] in Sprague-Dawley rat thoracic aortic ring assessed as change in human endothelin-1-induced aortic ring contraction at 1.4 x 10^-5 M.
Assay [14] addresses T2, Urotensin-2 receptor (Rattus norvegicus). Nature of the assay: Modulation of urotensin-2 receptor in Sprague-Dawley rat thoracic aortic ring assessed as reduction of human urotensin-2-induced aortic ring contraction preincubated for 15 mins followed by human urotensin-2 addition.
For assay [15] the target is unchanged. Nature of the assay: Modulation of urotensin-2 receptor in Sprague-Dawley rat thoracic aortic ring assessed as urotensin-2 related peptide Emax for induction of aortic ring contraction at 8 uM preincubated for 15 mins followed by urotensin-2 related peptide addition (reference value: 132 +/- 4%).
Assay [16] shares this target. Nature of the assay: Modulation of urotensin-2 receptor in Sprague-Dawley rat thoracic aortic ring assessed as human urotensin-2 Emax for induction of aortic ring contraction at 8 uM preincubated for 15 mins followed by human urotensin-2 addition (reference value: 116 +/- 3%). The gist of the method:
as §1

The target is the same in assay [17]. As to the kind of experiment: Modulation of urotensin-2 receptor in Sprague-Dawley rat thoracic aortic ring assessed as human urotensin-2 Emax for induction of aortic ring contraction at 11 uM preincubated for 15 mins followed by human urotensin-2 addition (reference value: 116 +/- 3%).
Assay [18] shares this target. As to the kind of experiment: Modulation of urotensin-2 receptor in Sprague-Dawley rat thoracic aortic ring assessed as urotensin-2 related peptide Emax for induction of aortic ring contraction at 11 uM preincubated for 15 mins followed by urotensin-2 related peptide addition (reference value: 132 +/- 4%).

Usually inhibition stands for the drop in the measured response relative to a control, in per cent. High values mean a strong effect, low ones a weak effect. Broadly, the Emax is the greatest response seen or fitted, relative to the assay's reference. In assay [1], `NCCCC[C@@H]1N[C@H](c2ccc3ccccc3c2)c2[nH]c(C(=O)O)cc2N(CCc2ccc(O)cc2)C1=O` showed an inhibition of 25%. Also, the Emax amounted to 217% in [2] and 175% in assay [4]. For the same compound, in [3], the outcome was inactive.
For `NCCC[C@@H]1N=C(c2ccc(-c3ccccc3)cc2)c2[nH]c(C(=O)O)cc2N(CCc2ccc(O)cc2)C1=O`, the Emax in assay [2] worked out at 93%; in [4], 97%. The outcome in assay [3] was inactive. The compound further displayed an Activity in assay [5] of 117%.
In the case of `NCCC[C@@H]1N=C(c2ccc3ccccc3c2)c2[nH]c(C(=O)O)cc2N(CCc2ccc(O)cc2)C1=O`, the Emax in [2] came to 142%; in assay [4] it was 70%. Besides, the outcome in assay [3] and in assay [6] was inactive.
For the compound `NCCCC[C@@H]1N=C(c2ccc(-c3ccccc3)cc2)c2[nH]c(C(=O)O)cc2N(CCc2ccc(O)cc2)C1=O`, the maximal effect (Emax) amounted to 128% in assay [7] and 110% in [8]. Further, the result in assay [3] and in assay [6] was inactive.
One may read the Kb as the affinity of an antagonist, worked out from how it opposes an agonist. What is called pKb is the Kb on a negative log10 scale, so that one unit is a factor of ten. Consider `NCCCC[C@@H]1N[C@H](c2ccc(-c3ccccc3)cc2)c2[nH]c(C(=O)O)cc2N(CCc2ccc(O)cc2)C1=O`, for which the Emax was 0% in assay [9], 92% in assay [10], 63% in assay [11] and 185% in [12]. The same compound gave an inhibition in assay [1] of 25%. In addition, the result (in [3]; in the assay filed under Rattus norvegicus) was inactive. Besides, the Kb in assay [13] came out at 2900 nM. Also, the pKb in assay [13] was 5.54. Also, the Activity result in assay [14] was “Dose-dependent effect”.
In turn, `NCCC[C@@H]1N[C@@H](c2cccc3ccccc23)c2[nH]c(C(=O)O)cc2N(CCc2ccc(O)cc2)C1=O` came in with an inhibition in [1] of 25%. For the same compound, the Emax is 238% in assay [2] and 148% in assay [4]. In addition, the outcome in assay [3] was inactive.
With `NCCC[C@@H]1N[C@H](c2cccc3ccccc23)c2[nH]c(C(=O)O)cc2N(CCc2ccc(O)cc2)C1=O`, the inhibition in [1] was determined as 25%. In addition, the Emax in assay [2] was 210%; in assay [4] it was 139%. For the same compound, in assay [3], the result was inactive.
With `NCCCC[C@@H]1N[C@@H](c2ccc3ccccc3c2)c2[nH]c(C(=O)O)cc2N(CCc2ccc(O)cc2)C1=O`, the inhibition in [1] was 25%. The Emax in assay [2] amounted to 107%; in [4], 194%. In addition, the outcome in assay [3] was inactive.
As for `NCCC[C@@H]1N=C(c2cccc3ccccc23)c2[nH]c(C(=O)O)cc2N(CCc2ccc(O)cc2)C1=O`, the Emax was 46% in [2] and 74% in assay [4]. Besides, the outcome in [3] and in assay [6] was inactive.
For `NCCCC[C@@H]1N[C@@H](c2ccc(-c3ccccc3)cc2)c2[nH]c(C(=O)O)cc2N(CCc2ccc(O)cc2)C1=O`, the Emax in [9] is 121%; in assay [12] it was 113%. For the same compound, the result in assay [3] and in assay [6] was inactive.
As to `NCCCC[C@@H]1N=C(c2ccc3ccccc3c2)c2[nH]c(C(=O)O)cc2N(CCc2ccc(O)cc2)C1=O`, the values for the Emax in assay [2] and in assay [4] were 51% and 80%, respectively. For the same compound, the outcome in assay [3] and in [6] was inactive.
For the compound `NCCCC[C@@H]1N=C(c2cccc3ccccc23)c2[nH]c(C(=O)O)cc2N(CCc2ccc(O)cc2)C1=O`, the outcome in [3] and in assay [6] was inactive. The Emax turned out to be 60% in assay [15] and 123% in assay [16].
Consider `NCCC[C@@H]1N[C@H](c2ccc(-c3ccccc3)cc2)c2[nH]c(C(=O)O)cc2N(CCc2ccc(O)cc2)C1=O`, for which the Emax in assay [17] turned out to be 162%; in assay [18], 139%. The outcome in assay [3] and in assay [6] was inactive.
